The values that follow come from ChEMBL document CHEMBL1150775, “Synthesis and evaluation of estrogen agonism of diaryl 4,5-dihydroisoxazoles, 3-hydroxyketones, 3-methoxyketones, and 1,3-diketones: a compound set forming a 4D molecular library” (J Med Chem, 2008).

SMILES strings stand for the structures.

Experiment [1] concerns the target Estrogen receptor beta (Homo sapiens) (UniProt Q92731). The experiment can be described thus: Activation of human estrogen receptor beta expressed in HEK293 cells at 10 uM beta-galactosidase reporter gene assay relative to 3,17-beta-estradiol. The format is cell-based. The procedure, abridged:
(§1)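 HEK293 cells seeded a day ahead in phenol-free DMEM with 5% delipidated FBS. Calcium phosphate transfection for 4 h with 5 ng ERα or ERβ expression vector, 75 ng pERE2TATA-LUC reporter and 20 ng pCMVβ control. Test compound at 10 µM (vehicle 0.1% v/v) for 24 h. Luciferase normalized to β-galactosidase. Activity = 100% × (test − vehicle)/(10 nM E2 − vehicle). Mean of ≥3 independent transfections.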
(In general: In a reporter assay the amount or activity of a reporter protein is the signal.)

Experiment [2] has as its target T1, Estrogen receptor (Homo sapiens) (UniProt P03372).
T1 sequence (whole entry): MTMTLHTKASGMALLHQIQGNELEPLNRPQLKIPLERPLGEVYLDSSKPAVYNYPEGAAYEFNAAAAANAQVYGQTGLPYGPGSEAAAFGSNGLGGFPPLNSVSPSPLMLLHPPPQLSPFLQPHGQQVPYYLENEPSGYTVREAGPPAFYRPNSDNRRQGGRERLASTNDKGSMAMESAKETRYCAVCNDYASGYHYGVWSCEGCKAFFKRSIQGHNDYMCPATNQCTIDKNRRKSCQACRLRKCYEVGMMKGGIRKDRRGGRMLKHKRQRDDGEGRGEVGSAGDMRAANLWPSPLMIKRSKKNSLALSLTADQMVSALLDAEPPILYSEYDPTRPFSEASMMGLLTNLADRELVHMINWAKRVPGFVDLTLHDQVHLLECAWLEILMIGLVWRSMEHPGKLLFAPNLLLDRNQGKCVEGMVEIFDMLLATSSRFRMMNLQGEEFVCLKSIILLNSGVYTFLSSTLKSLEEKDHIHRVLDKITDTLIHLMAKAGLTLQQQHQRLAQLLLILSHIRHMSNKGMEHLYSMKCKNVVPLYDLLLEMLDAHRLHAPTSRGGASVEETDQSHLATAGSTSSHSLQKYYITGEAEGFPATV
The experiment can be described thus: Activation of human estrogen receptor alpha expressed in HEK293 cells at 10 uM by beta-galactosidase reporter gene assay relative to 3,17 beta-estradiol. The format is cell-based. Put shortly:
as §1

Chain of Estrogen receptor beta (Homo sapiens) (Q92731 whole entry): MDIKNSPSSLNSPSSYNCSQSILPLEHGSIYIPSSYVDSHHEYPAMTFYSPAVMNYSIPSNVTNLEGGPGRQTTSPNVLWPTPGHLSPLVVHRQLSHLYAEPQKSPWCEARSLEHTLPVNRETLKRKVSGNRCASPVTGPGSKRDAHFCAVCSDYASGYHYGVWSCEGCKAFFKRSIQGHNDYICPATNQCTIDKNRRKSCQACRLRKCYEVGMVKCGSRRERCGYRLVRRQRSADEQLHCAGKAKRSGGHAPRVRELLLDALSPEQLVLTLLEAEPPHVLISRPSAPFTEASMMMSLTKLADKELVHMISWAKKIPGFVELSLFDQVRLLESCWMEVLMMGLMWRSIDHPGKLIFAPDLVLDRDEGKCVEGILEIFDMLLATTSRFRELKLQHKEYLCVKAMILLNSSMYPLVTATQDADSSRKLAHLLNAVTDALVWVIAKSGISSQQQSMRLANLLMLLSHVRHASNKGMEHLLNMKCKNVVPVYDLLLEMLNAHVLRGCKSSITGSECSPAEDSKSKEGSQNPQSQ

Take `O=C(CC(=O)c1ccccc1)Cc1ccccc1`: the Activity in experiment [1] came to 9.7%; in experiment [2], 5.4%.
With `COC(CC(=O)CCc1ccccc1)Cc1ccc2ccccc2c1` (centres undefined), the Activity is 12.4% in experiment [1] and 30.4% in experiment [2].
Consider `c1ccc(CC2=NOC(c3ccccc3)C2)cc1` (centres undefined), for which the results for the Activity in experiment [1] and in experiment [2] were 34.4% and 19.6%, respectively.
For the molecule `O=C(CCCc1ccccc1)CC(O)c1ccccc1` (single isomer, unassigned; 24a), the Activity in experiment [1] was found to be 147%; in experiment [2], 91.4%.
For `COc1ccc(CC(O)CC(=O)CCc2ccccc2)cc1` (single isomer, unassigned; 54b), in that order: 1.2% and 1.3%.
The corresponding values for `O=C(Cc1ccccc1)CC(O)Cc1ccccc1` (centres undefined) are 1.7% and 8.4%.
With `COc1ccccc1CC(=O)CC(Cc1cccc2ccccc12)OC` (single isomer, unassigned; 63b), the Activity is -0.2% in experiment [1] and 0.6% in experiment [2].
For `CS(C)=C(C(=O)CCc1ccccc1)C(=O)Cc1ccccc1`, in that order: -7.1% and 0.5%.
For `COc1cc2ccccc2cc1CC(CC(=O)Cc1ccc2ccccc2c1)OC` (centres undefined), in that order: 2% and 14.8%.
As to `Oc1ccc(CCC2=NOC(Cc3ccc(F)cc3)C2)cc1` (centres undefined), the Activity was 4.4% in experiment [1] and 5.7% in experiment [2].
For `Oc1ccccc1CCC1=NOC(Cc2ccc(F)cc2)C1` (single isomer, unassigned; 73b), in that order: -2.4% and 11.1%.
For `O=C(CCCc1ccccc1)CC(O)Cc1ccccc1` (centres undefined), in that order: 9.1% and 24.7%.
For `CS(C)=C(C(=O)CCc1ccccc1)C(=O)c1ccccc1`, in that order: 3.3% and -2.5%.
Turning to `COc1ccccc1CC(CC(=O)Cc1ccc2ccccc2c1)OC` (centres undefined), the Activity in experiment [1] is 0.1%; in experiment [2] it was 0.2%.
The corresponding values for `O=C(CCCc1ccccc1)CC(O)CCc1ccccc1` (centres undefined) are -7.1% and 2.2%.
The corresponding values for `Fc1ccc(CC2CC(CCc3ccccc3)=NO2)cc1` (single isomer, unassigned) are 7.4% and 28.9%.
For `c1ccc(CCC2=NOC(Cc3ccccc3)C2)cc1` (single isomer, unassigned), in that order: 1.1% and 68.4%.
Consider `COc1ccccc1CC(=O)CC(Cc1ccc2ccccc2c1)OC` (single isomer, unassigned; 66a), for which the Activity is -0.5% in experiment [1] and 3.5% in experiment [2].
The corresponding values for `CS(C)=C(C(=O)Cc1ccccc1)C(=O)c1ccccc1` are 5.8% and -1.2%.
The corresponding values for `c1ccc(CCC2CC(c3ccccc3)=NO2)cc1` (single isomer, unassigned; 10a) are 8.5% and 22.8%.
For `COC(CC(=O)CCc1ccccc1)Cc1ccc(F)cc1` (centres undefined), in that order: 11.2% and 33.1%.
Consider `c1ccc(CCCC2=NOC(Cc3ccccc3)C2)cc1` (centres undefined), for which the Activity in experiment [1] is 13.6%; in experiment [2] it was 31.3%.
Consider `c1ccc(CCC2CC(Cc3ccccc3)=NO2)cc1` (centres undefined), for which the values for the Activity in experiment [1] and in experiment [2] were 1.2% and 7%, respectively.
For `Oc1ccc(CCC2=NOC(Cc3ccc(F)cc3)C2)cc1` (single isomer, unassigned), in that order: 28.4% and 77.8%.
The corresponding values for `c1ccc(CCC2CC(c3ccccc3)=NO2)cc1` (single isomer, unassigned; 10b) are -6% and 1.1%.
The corresponding values for `COc1ccccc1CC(=O)CC(Cc1ccc2ccccc2c1)OC` (single isomer, unassigned; 66b) are -0.5% and 4.3%.
For `O=C(CCc1ccccc1)CC(O)CCc1ccccc1` (centres undefined), the results for the Activity in experiment [1] and in experiment [2] were 1% and 16.2%, respectively.
